Data taken from ChEMBL document CHEMBL5385958, “Psammaplin A and Its Analogs Attenuate Oxidative Stress in Neuronal Cells through Peroxisome Proliferator-Activated Receptor γ Activation” (J Nat Prod, 2024).
Active and inactive are the calls of the source. The rule behind the calls is not given here.

How the values were obtained:
[1] = test system: SH-SY5Y; experiment: Cytotoxicity against human SH-SY5Y cells assessed as reduction in cell viability at 0.001 to 1 uM incubated for 24 hrs by MTT assay; assay type: toxicity, cell-based; conditions: dose 0.001-1 µM
Procedure, shortened: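 MTT viability of SH-SY5Y cells (5 × 10^4/well) after 24 h exposure to 0.001, 0.01, 0.1 and 1 μM. 500 μg/mL MTT for 1 h at 37 °C after Locke's buffer wash; SDS solubilization; absorbance at 595 nm with 1 mg/mL saponin blank subtracted. DMSO vehicle below 0.5%. Triplicate, three independent times.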

[2] = target: T1, Peroxisome proliferator-activated receptor gamma (Homo sapiens) (UniProt P37231); experiment: Activation of PPARgamma in human SH-SY5Y cells at 1 uM incubated for 6 hrs relative to control; assay type: cell-based; conditions: filed as activator
T1 sequence (whole entry): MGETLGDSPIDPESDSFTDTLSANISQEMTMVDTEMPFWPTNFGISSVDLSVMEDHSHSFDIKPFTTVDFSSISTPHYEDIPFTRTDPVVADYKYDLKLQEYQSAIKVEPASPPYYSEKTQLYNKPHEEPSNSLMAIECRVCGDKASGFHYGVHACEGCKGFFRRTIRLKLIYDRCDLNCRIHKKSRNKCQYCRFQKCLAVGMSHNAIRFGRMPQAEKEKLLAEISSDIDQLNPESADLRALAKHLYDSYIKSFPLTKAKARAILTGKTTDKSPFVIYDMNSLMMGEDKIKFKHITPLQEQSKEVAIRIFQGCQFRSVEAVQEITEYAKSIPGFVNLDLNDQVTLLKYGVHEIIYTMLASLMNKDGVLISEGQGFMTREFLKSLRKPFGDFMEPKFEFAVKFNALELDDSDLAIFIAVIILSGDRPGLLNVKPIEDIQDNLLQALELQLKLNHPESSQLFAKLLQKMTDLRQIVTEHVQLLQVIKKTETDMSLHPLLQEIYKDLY
Procedure, shortened: (§1)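 Nuclear extracts from SH-SY5Y cells (1 × 10^6/well) treated 6 h with 0.001–1 μM agent; rosiglitazone 10 μM as positive control. PPARγ DNA-binding activity measured by ELISA-type transcription factor kit. Absorbance corrected by Bradford protein content and expressed as percentage of control cells. Three independent experiments.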

[3] = test system: SH-SY5Y; experiment: Antioxidant activity in human SH-SY5Y cells assessed as protection against H2O2 induced loss of cell viability at 0.001 to 0.1 uM incubated for 6 hrs in presence of H2O2 by MTT assay; assay type: functional, cell-based; conditions: dose 0.001-0.1 µM
Procedure, shortened: (§2)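 Neuroprotection by MTT: SH-SY5Y cells (5 × 10^4/well) cotreated 6 h with agent plus 150 μM H2O2; vitamin E 25 μM as positive control. Cells washed with Locke's buffer, given 500 μg/mL MTT for 1 h at 37 °C, solubilized with 5% SDS, absorbance read at 595 nm. Saponin 1 mg/mL death control subtracted. Triplicate, three independent times.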

[4] = test system: SH-SY5Y; experiment: Antioxidant activity in human SH-SY5Y cells assessed as reversal of H2O2 induced mitochondrial membrane depolarization at 0.001 to 0.1 uM incubated for 6 hrs by TMRM staining based microplate reader analysis; assay type: functional, cell-based; conditions: dose 0.001-0.1 µM
Procedure, shortened: (§3)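 SH-SY5Y cells (5 × 10^4/well) cotreated with agent and 150 μM H2O2 for 6 h, then loaded with 1 μM TMRM for 30 min at 37 °C. Cells lysed with 50% H2O/DMSO; fluorescence read at 535/590 nm. Vitamin E 25 μM as positive control. Data expressed as percentage of untreated control cells. Triplicate, three independent times.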

[5] = test system: SH-SY5Y; experiment: Inhibition of H2O2 induced ROS release in human SH-SY5Y cells at 1 uM incubated for 6 hrs by carboxy-H2DCFDA staining based assay; assay type: functional; set-up: scale not given: the % may be the effect or the level left
Procedure, shortened: (§4)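 ROS measurement: SH-SY5Y cells exposed to agent and 150 μM H2O2 for 6 h, washed with serum-free medium and loaded with 20 μM carboxy-H2DCFDA for 1 h at 37 °C, then PBS for 30 min. Fluorescence read by plate reader. Vitamin E 25 μM as positive control. Triplicate, three independent times; percentage of untreated control.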

[6] = test system: SH-SY5Y; experiment: Antioxidant activity in human SH-SY5Y cells assessed as recovery of H2O2 decreased GSH level at 1 uM incubated for 30 min by fluorescence based microplate reader assay relative to control (reference value: 83 +/- 2%); assay type: functional; set-up: scale not given: the % may be the effect or the level left; conditions: 0.5 h
[7] = test system: SH-SY5Y; experiment: Inhibition of mPTP opening in human SH-SY5Y cells assessed as decrease in cyclophilin D protein expression at 0.001 uM incubated for 6 hrs by Western blot analysis; assay type: cell-based
Procedure, shortened: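 15 μg cytosolic protein run on 4–20% SDS-PAGE, probed with anti-cyclophilin antibody 1:1000, bands normalized to actin. Three replicates in duplicate; percentage of untreated or H2O2 control.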

[8] = target: T1, Peroxisome proliferator-activated receptor gamma (Homo sapiens); experiment: Activation of PPARgamma in human SH-SY5Y cells assessed as increase in PPARgamma nucleus translocation at 0.001 uM incubated for 6 hrs by Western blot analysis; assay type: cell-based; conditions: filed as activator
Procedure, shortened: (§5)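 Western blot on SH-SY5Y cells (1 × 10^6/well) treated 6 h, with or without 150 μM H2O2. Hypotonic lysis gave cytosolic fraction; nuclear extraction buffer gave nuclear fraction. 10 μg nuclear or 15 μg cytosolic protein per lane, anti-PPARγ 1:1000. Bands normalized to lamin B1 (nuclear) or actin (cytosolic); translocation expressed as nuclear/cytosolic ratio. Three replicates in duplicate.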

[9] = target: T1, Peroxisome proliferator-activated receptor gamma (Homo sapiens); experiment: Activation of PPARgamma in H2O2 induced human SH-SY5Y cells assessed as increase in PPARgamma nucleus translocation incubated for 6 hrs by Western blot analysis; assay type: cell-based; conditions: filed as activator; procedure, shortened: as §5
[10] = target: T1, Peroxisome proliferator-activated receptor gamma (Homo sapiens); experiment: Activation of PPARgamma in H2O2 induced human SH-SY5Y cells assessed as increase in catalase mRNA expression level incubated for 6 hrs by qPCR analysis; assay type: cell-based; conditions: filed as activator
Procedure, shortened: (§6)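 qPCR on SH-SY5Y cells (1 × 10^6/well, attached 24 h) given test agent together with 150 μM H2O2 for 6 h. Total RNA extracted, reverse transcribed with oligo-dT, amplified with SYBR Green and gene-specific primers (CAT, SOD1, GPx1). RPLP0 used as internal normalizer; ΔΔCt relative to H2O2-control calibrator. Three independent replicates in triplicate; rosiglitazone 10 μM as positive control.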

[11] = target: T1, Peroxisome proliferator-activated receptor gamma (Homo sapiens); experiment: Activation of PPARgamma in human SH-SY5Y cells assessed as increase in glutathione peroxidase 1 mRNA expression incubated for 6 hrs by qPCR analysis; assay type: cell-based; conditions: filed as activator
Procedure, shortened: (§7)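 SH-SY5Y cells (1 × 10^6/well, 24 h attachment) exposed to test agent alone for 6 h. RNA extracted, cDNA made with oligo-dT primers, SYBR Green qPCR for CAT, GPx1, Nrf2 or SOD1. Expression normalized to RPLP0 and calculated by ΔΔCt against untreated control calibrator. Three independent replicates performed in triplicate; rosiglitazone 10 μM as positive control.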

[12] = target: T1, Peroxisome proliferator-activated receptor gamma (Homo sapiens); experiment: Activation of PPARgamma in H2O2 induced human SH-SY5Y cells assessed as increase in glutathione peroxidase 1 mRNA expression incubated for 6 hrs by qPCR analysis; assay type: cell-based; conditions: filed as activator; procedure, shortened: as §6
[13] = target: T1, Peroxisome proliferator-activated receptor gamma (Homo sapiens); experiment: Activation of PPARgamma in human SH-SY5Y cells assessed as increase in Nrf2 mRNA expression level at 0.001 uM incubated for 6 hrs by qPCR analysis; assay type: cell-based; conditions: filed as activator; procedure, shortened: as §7
[14] = test system: SH-SY5Y; experiment: Inhibition of mPTP opening in human SH-SY5Y cells assessed as increase in calcein fluorescence signal by flow cytometry analysis relative to control; assay type: cell-based; conditions: dose or concentration not given here
Procedure, shortened: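 mPTP assay: detached SH-SY5Y cells in PBS with 0.6 mM CaCl2 loaded with calcein-AM for 15 min at 37 °C. 0.4 mM CoCl2 plus 0.001 μM agent added for 15 min, then 1 mM TBHP for 3 min.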

[15] = target: T1, Peroxisome proliferator-activated receptor gamma (Homo sapiens); experiment: Activation of PPARgamma in human SH-SY5Y cells assessed as transcription activity at 0.001 to 0.1 uM incubated for 6 hrs; assay type: cell-based; conditions: filed as activator, dose 0.001-0.1 µM; procedure, shortened: as §1
[16] = test system: SH-SY5Y; experiment: Inhibition of H2O2 induced ROS release in human SH-SY5Y cells at 0.001 to 1 uM incubated for 6 hrs by carboxy-H2DCFDA staining based assay; assay type: functional; set-up: scale not given: the % may be the effect or the level left; conditions: dose 0.001-1 µM; procedure, shortened: as §4
[17] = test system: SH-SY5Y; experiment: Antioxidant activity in human SH-SY5Y cells assessed as recovery of H2O2 decreased GSH level at 0.001 to 1 uM incubated for 30 min by fluorescence based microplate reader assay; assay type: functional, cell-based; conditions: dose 0.001-1 µM
[18] = target: T1, Peroxisome proliferator-activated receptor gamma (Homo sapiens); experiment: Activation of PPARgamma in human SH-SY5Y cells assessed as increase in superoxide dismutase 1 mRNA expression at 0.001 uM incubated for 6 hrs by qPCR analysis; assay type: cell-based; conditions: filed as activator; procedure, shortened: as §7
[19] = test system: SH-SY5Y; experiment: Antioxidant activity in human SH-SY5Y cells assessed as protection against H2O2 induced loss of cell viability at 0.001 uM incubated for 6 hrs in presence of H2O2 by MTT assay (reference value: 76 +/- 4%); assay type: functional; procedure, shortened: as §2
[20] = test system: SH-SY5Y; experiment: Antioxidant activity in human SHSY-5Y cells assessed as protection against H2O2 induced loss of cell viability at 0.01 uM incubated for 6 hrs in presence of H2O2 by MTT assay (reference value: 76 +/- 4%); assay type: functional; procedure, shortened: as §2
[21] = test system: SH-SY5Y; experiment: Antioxidant activity in human SH-SY5Y cells assessed as reversal of H2O2 induced mitochondrial membrane depolarization at 0.001 uM incubated for 6 hrs by TMRM staining based microplate reader analysis (reference value: 76 +/- 2%); assay type: functional; procedure, shortened: as §3
[22] = test system: SH-SY5Y; experiment: Inhibition of H2O2 induced ROS release in human SH-SY5Y cells at 0.001 uM incubated for 6 hrs by carboxy-H2DCFDA staining based assay; assay type: functional; set-up: scale not given: the % may be the effect or the level left; procedure, shortened: as §4
[23] = test system: SH-SY5Y; experiment: Antioxidant activity in human SH-SY5Y cells assessed as protection against H2O2 induced loss of cell viability at 25 uM incubated for 6 hrs in presence of H2O2 by MTT assay; assay type: functional, cell-based; procedure, shortened: as §2
[24] = test system: SH-SY5Y; experiment: Inhibition of H2O2 induced ROS release in human SH-SY5Y cells at 25 uM incubated for 6 hrs by carboxy-H2DCFDA staining based assay; assay type: functional, cell-based; set-up: scale not given: the % may be the effect or the level left; procedure, shortened: as §4

Molecule	Activity [1]	Activity [3]	Activity [4]	Activity [5]	Activity [6]	inhibition [7]	Activity [8]	Activity [9]	Activity [10]	Activity [11]	Activity [12]	Activity [13]	inhibition [14]	also measured
O=C(NCCSSCCNC(=O)/C(Cc1cc(O)c(O)c(Br)c1)=N\O)/C(Cc1ccc(O)c(Br)c1)=N\O	Non-Toxic	Active	Active	99%	117%	inactive	151%	177%	Active	Active	Active	Active	–	Activity [2]: 130%
CC(C)(C)OO	–	–	–	–	–	–	–	–	–	–	–	–	54%	–
CN(CCOc1ccc(CC2SC(=O)NC2=O)cc1)c1ccccn1 (centres undefined)	–	–	–	–	–	–	–	139%	–	–	–	–	–	–
O=C(NCCSSCCNC(=O)/C(Cc1cc(Br)c(O)c(-c2cc(C/C(=N\O)C(=O)NCCSSCCNC(=O)/C(Cc3ccc(O)c(Br)c3)=N/O)cc(Br)c2O)c1)=N/O)/C(Cc1ccc(O)c(Br)c1)=N/O [BISAPRASIN]	Non-Toxic	Active	Active	–	–	inactive	180%	–	Active	Active	Active	Active	92%	Activity [15]: Active; Activity [16]: 87%; Activity [17]: Active; Activity [18]: Active
O=C(NCCSSCCNC(=O)/C(Cc1ccc(O)c(Br)c1)=N/O)/C(Cc1ccc(O)c(Br)c1)=N/O [PSAMMAPLIN A]	Non-Toxic	–	–	96%	120%	inactive	136%	150%	–	Active	Active	Active	–	Activity [19]: 100%; Activity [20]: 96%; Activity [21]: 100%; Activity [22]: 101%
VITAMIN E	–	–	–	–	–	–	–	–	–	–	–	–	–	Activity [23]: 106%; Activity [24]: 101%
